Sampled rows, rich in hits. Any-hit rate of the full collection: about 1.9%.
Tb MetRS inh = Trypanosoma brucei MetRS inhibition; purified T. brucei MetRS, ATP depletion, Kinase-Glo luminescence; inhibition, % at 11.9 µM; actives 0.4% (n = 360,000); AID 624268;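 active means inhibition above a per-plate cutoff of the control wells' mean inhibition plus 3 SD, cut at about 5.5% in these data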;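 further: 0% = DMSO wells median and 100% = median of wells with control inhibitor compound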
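assay system = parasite MetRS enzyme | timing = 15 min preincubation, 2 h reaction, all 25 °C | evaluation = percent inhibition relative to median high and low control wells | medium = HEPES buffer containing pyrophosphatase, BSA, spermine, DTT | compound = single dose, 11.9 µM final nominal, 0.9% final DMSO | detection = Kinase-Glo luminescence, ATP depletion format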
DAGLB inhibitor = blocks human DAGLB lipase activity; Q8NCG7; HEK293T DAGLB membrane lysate, EnzChek fluorogenic substrate; inhibition, % at 5.17 µM; actives 0.059% (n = 340,000); AID 504411; in the data active means inhibition above about 34%;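 further: 0% = enzyme with vehicle and 100% = wells lacking enzyme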
PLCb3 inh = PLC-beta3 (human) inhibition, primary screen; AID 720704; inhibition, % at 12.2 µM; Q01970; Purified PLC-beta3, fluorogenic substrate, fluorescence; actives 0.18% (n = 370,000);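 further: 0% = median of compound wells on plate and 100% = full blocker control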
Target sequence (Q01970 whole entry, looked up): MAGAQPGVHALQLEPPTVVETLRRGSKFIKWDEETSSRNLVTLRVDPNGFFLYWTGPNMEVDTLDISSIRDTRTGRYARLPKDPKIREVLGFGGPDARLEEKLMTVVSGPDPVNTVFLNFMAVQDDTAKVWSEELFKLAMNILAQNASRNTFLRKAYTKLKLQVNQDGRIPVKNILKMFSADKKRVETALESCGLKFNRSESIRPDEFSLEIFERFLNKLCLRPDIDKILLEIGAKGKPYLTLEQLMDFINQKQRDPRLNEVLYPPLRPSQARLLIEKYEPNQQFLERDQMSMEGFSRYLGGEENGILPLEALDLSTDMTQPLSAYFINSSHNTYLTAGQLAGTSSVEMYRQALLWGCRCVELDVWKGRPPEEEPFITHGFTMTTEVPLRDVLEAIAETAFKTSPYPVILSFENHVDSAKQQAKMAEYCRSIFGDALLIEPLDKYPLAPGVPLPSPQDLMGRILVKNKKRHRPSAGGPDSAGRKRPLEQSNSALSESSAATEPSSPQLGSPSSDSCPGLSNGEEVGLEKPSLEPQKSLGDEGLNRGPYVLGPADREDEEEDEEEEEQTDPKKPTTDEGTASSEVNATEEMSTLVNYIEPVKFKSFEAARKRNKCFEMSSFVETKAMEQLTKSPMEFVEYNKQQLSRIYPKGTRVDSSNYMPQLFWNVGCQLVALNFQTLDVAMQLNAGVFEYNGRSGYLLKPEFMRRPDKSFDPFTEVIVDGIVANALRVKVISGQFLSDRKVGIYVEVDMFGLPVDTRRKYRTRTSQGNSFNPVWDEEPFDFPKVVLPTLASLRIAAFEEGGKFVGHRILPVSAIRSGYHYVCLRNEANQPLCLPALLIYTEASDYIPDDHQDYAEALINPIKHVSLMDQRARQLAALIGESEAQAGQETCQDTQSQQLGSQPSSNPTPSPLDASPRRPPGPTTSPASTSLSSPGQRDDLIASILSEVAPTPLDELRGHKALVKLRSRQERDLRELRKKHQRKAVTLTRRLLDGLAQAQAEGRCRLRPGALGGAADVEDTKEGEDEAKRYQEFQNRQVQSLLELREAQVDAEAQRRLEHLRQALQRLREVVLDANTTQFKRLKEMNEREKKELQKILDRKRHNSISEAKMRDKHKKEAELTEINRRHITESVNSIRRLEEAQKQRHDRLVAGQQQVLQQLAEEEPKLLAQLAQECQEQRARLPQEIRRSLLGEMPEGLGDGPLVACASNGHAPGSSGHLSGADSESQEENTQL
PLCg1 inh = PLC-gamma1 (human) inhibition, primary screen. purified PLC-gamma1, fluorogenic substrate, fluorescence. actives 0.84% (n = 370,000). inhibition, % at 12.2 µM; in the data active means inhibition above about 9.5%
HGIII-sPLA2 inh = Inhibits HGIII-sPLA2 liposome hydrolysis, primary screen. QFRET BODIPY PC-A2 liposome hydrolysis, fluorescence. Q9NZ20. actives 0.56% (n = 370,000). AID 743126. inhibition, % at 12.2 µM;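 active means inhibition above mean plus 3 SD of compounds lying within the high and low control bounds, cut at about 19% in these data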;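 further: 0% = median of test compound wells and 100% = no enzyme DMSO wells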
PLCg1 ctr = inhibits human PLC-gamma1 in PLC-beta3 counter-screen; purified PLC-gamma1, fluorogenic substrate, fluorescence; AID 743258; shares compounds with PLCg1 inh; inhibition, % at 12.3 µM; actives 3.1% (n = 3,300); in the data active means inhibition above about 9.5%
PLCbeta3 conf = human PLC-beta3 inhibition, confirmation; shares compounds with PLCg1 inh; purified PLC-beta3, fluorogenic substrate fluorescence; inhibition, % at 12.3 µM; actives 1% (n = 3,300); AID 743261
* marks the source's active call; other numbers are inactive results; . = no result given. Unless noted, no stated cut-off is given here; in the data, active means inhibition above about 11%; inactive means the rest.

SMILES	Tb MetRS inh	DAGLB inhibitor	PLCb3 inh	PLCg1 inh	HGIII-sPLA2 inh	PLCg1 ctr	PLCbeta3 conf
Cc1ccc(S(=O)(=O)c2cccc(S(=O)(=O)N3CCCC3)c2)cc1S(=O)(=O)N1CCCC1	-1	-2	14*	9.9*	-25	-1	0
CSCCNC(=O)Nc1c(-c2c(Cl)cccc2Cl)noc1C	-1	1	6	12*	11	-1	-2
C[C@H]1C(C(=O)N(C)C2CCCCC2)=Cc2c(n(-c3ccc(F)cc3)c(=O)n2CCCOc2ccccc2)C=C1c1ccccc1	.	.	-285	-209	-6	.	.
CCOc1ccc(NC(=O)c2cccc(NC(=O)c3ccccc3)c2)cc1	0	-1	-5	11*	2	-5	-1
CCCCC(=O)Nc1ccc(C(=O)NNC(=O)c2ccco2)cc1	-1	0	-6	-3	3	.	.
CCCCNC(=O)NS(=O)(=O)c1ccc(NC(=O)CSc2nnc(-c3ccc(Cl)cc3)n2N)cc1	.	.	1	-1	8	.	.
CC(C)C(=O)N[C@H]1[C@H](O)CCC[C@@]12C(=O)N(Cc1ccccc1)c1ccccc12	.	.	6	2	6	.	.
Cc1cc(NS(=O)(=O)c2ccc(NC(=O)CSc3nnc(-c4ccco4)n3-c3ccc(Cl)cc3)cc2)nc(C)n1	.	.	-4	-2	-32	.	.
COCCCNC(=O)CS(=O)Cc1nc(-c2cccc(OC)c2)oc1C (stereo not given)	0	2	4	66*	1	-4	-2
O=[N+]([O-])c1ccc(-c2c(O)c3ccccc3c3nc4ccccc4nc23)cc1	0	-1	11*	8	1	-2	-3
C=COc1ccc(N2C(=O)c3ccccc3OC2C)cc1 (stereo not given)	0	-1	-1	14*	2	-3	-1
O=C(Nc1cccc(S(=O)(=O)c2cccc(NC(=O)c3ccco3)c2)c1)c1ccco1	0	-1	10	15*	-35	-12	-8
O=C(Oc1ccc(/C=N/NC(=O)c2ccco2)cc1)c1ccccc1	1	-4	3	10*	-4	2	8
N#CC1(NC(=O)CSc2nc3ccc([N+](=O)[O-])cc3s2)CCCCC1	0	4	-10	0	-6	.	.
CN(Cc1nccn1C)C(=O)CCc1nnc(CCC2CCCCC2)o1	-1	0	2	-4	5	.	.
CN(C)CCCNc1nc(N)c([N+](=O)[O-])c(NCc2ccccc2)n1	-1	-2	-1	9.7*	-6	-1	1
O=S1(=O)CC2c3ccccc3CCN2CN1CCc1ccccc1 (stereo not given)	.	.	7	1	5	.	.
N#Cc1ccc(OCCCN2CCC(C(O)(c3ccccc3)c3ccccc3)CC2)cc1	.	.	0	-1	-19	.	.
C/C=C/C(=O)Nc1cccc(C2=NOC3(C2)C[C@@H](C(N)=O)N(C(=O)c2cc([N+](=O)[O-])cc([N+](=O)[O-])c2C)C3)c1 (stereo not given in full)	0	5	4	11*	-5	-7	-3
CCOC(=O)CC[C@@]1(C(=O)OCC)C[C@@H](CC(=O)NCC23CC4CC(CC(C4)C2)C3)C(=O)N2CCCC=C21	.	.	2	0	-6	.	.
CC1(C)OC(=O)C2=C(CC(CCc3ccccc3)OC2c2ccc(F)cc2)O1 (stereo not given)	.	.	0	5	10	.	.
Cc1cc(/C=C(\C#N)C(=O)Nc2ccc(Cl)cc2)c(C)n1-c1ccc(N2CCOCC2)c([N+](=O)[O-])c1	-1	-2	7	14*	0	3	4
Cc1ccc(C)c(N2CCN(S(=O)(=O)c3ccc4[nH]c(=O)ccc4c3)CC2)c1	-1	2	-14	-5	-4	.	.
COc1ccccc1N1CC(C(=O)Nc2ccc(N3CCOCC3)cc2)CC1=O (stereo not given)	-1	0	2	11*	7	-6	-3
CN(c1ccccc1C(=O)Nc1cccc([N+](=O)[O-])c1)S(C)(=O)=O	0	1	2	9.9*	7	-6	-1
SMILES	Tb MetRS inh	DAGLB inhibitor	PLCb3 inh	PLCg1 inh	HGIII-sPLA2 inh	PLCg1 ctr	PLCbeta3 conf
CC(C)CN1C(=O)C(=O)N(CC(=O)Nc2cc(Cl)ccc2Oc2ccccc2)C1=O	0	-8	3	20*	-21	7	10
CCOc1ccc(C(=O)Nc2ccc3[nH]ncc3c2)cc1	-1	1	6	12*	6	-9	-1
C[C@H]1[C@@H](OC(=O)NCc2ccccc2Cl)CC[C@@]23CCCN2C(=O)CCC[C@@H]13	.	.	-3	3	14	.	.
FC(F)(F)c1nc(Oc2ccccc2)c2ccccc2n1	-1	-6	2	10*	3	1	1
O=C(NCc1ccco1)OC1CCC12CCC(c1ccccc1)CC2 (stereo not given)	.	.	3	1	-7	.	.
O=[N+]([O-])c1cccc2ccc(/C=C/c3cccc(Br)c3)nc12	0	-9	11*	9	2	0	1
O=S(=O)(Nc1ccccc1)N1CCCCC1	0	-2	13*	11*	4	-5	2
O=C(CCc1ccccc1)N[C@H]1[C@@H](OC(=O)c2ccc([N+](=O)[O-])cc2)CCC[C@]12C(=O)N(Cc1ccccc1)c1ccccc12	.	.	4	0	1	.	.
O=C1CN(C(=O)COC(=O)c2ccc(Br)o2)c2ccccc2N1	0	2	-16	-11	17	.	.
COc1cccc(NC(=O)C(Sc2nnc(-c3ccncc3)n2-c2ccc(Cl)cc2)c2ccccc2)c1 (stereo not given)	0	2	4	11*	-22	0	-1
COc1cccc(C(=O)N2CCOCC2)c1	-1	-2	5	11*	7	-2	0
COc1ccccc1CCn1cnc(-c2cccc(F)c2)c1C(C)C	.	.	-2	0	-2	.	.
CCCCCCCCN1C(=O)[C@@H](CC(=O)NCC2CCCCC2)C[C@@]2(C(=O)OC)C1=C[C@H](C(C)(C)C)O[C@@H]2C	.	.	5	4	5	.	.
CCN(C(=O)[C@@H](C)[C@@H](O)c1ccc(Cl)cc1)c1ccccc1	.	.	2	8	10	.	.
O=C1CN(C(=O)C2CCCCC2)C=CN1CCc1ccccc1Br	.	.	1	-2	-58	.	.
CC(=O)c1cc(-c2ccccc2)n(CC(=O)NCc2ccc(F)cc2)c1C	.	.	0	-5	0	.	.
Cc1ccc(COC[C@H](CC(C)C)N2CCN(C(=O)c3cccc(C(F)(F)F)c3)CCC2=O)cc1	-1	.	6	8	3	.	.
Cc1ccc(C2OC(=O)c3ccccc32)cc1 (stereo not given)	0	-1	3	9.6*	9	-2	0
O=P(O)(O)CCP(=O)(c1ccccc1)c1ccccc1	0	0	5	-1	3	.	.
C=C(C)c1ccccc1NC(=O)CCN1C(=O)c2ccccc2S1(=O)=O	0	-2	1	9.6*	2	-1	2

Compound activity (PubChem BioAssay)
